SMILES strings stand for the structures. pKi: −log10 of the molar value.

The species named for assay [1] is Homo sapiens. Nature of the assay: Selectivity index, ratio of Ki for displacement of [3H]MSX-2 from recombinant human A2A adenosine receptor expressed in CHO cell membranes to Ki for displacement of [3H]PSB-603 from recombinant human A2B adenosine receptor expressed in CHO cell membranes. On the technique in general: In a radioligand displacement assay an active substance lowers the binding of a labelled ligand.

The target in another assay is T1, Adenosine receptor A1 (Homo sapiens, UniProt P30542).
T1 sequence (P30542 whole entry): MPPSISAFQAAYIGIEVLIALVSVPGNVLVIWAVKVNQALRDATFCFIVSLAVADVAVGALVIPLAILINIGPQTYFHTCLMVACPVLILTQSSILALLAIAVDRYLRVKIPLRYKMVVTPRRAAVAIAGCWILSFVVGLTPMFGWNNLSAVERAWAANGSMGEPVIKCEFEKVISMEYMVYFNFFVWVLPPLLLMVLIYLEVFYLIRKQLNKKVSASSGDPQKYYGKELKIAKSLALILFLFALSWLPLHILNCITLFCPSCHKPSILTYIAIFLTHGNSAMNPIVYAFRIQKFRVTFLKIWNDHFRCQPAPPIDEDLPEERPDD
The assay can be described thus: Displacement of [3H]CCPA from recombinant human A1 adenosine receptor expressed in CHO cell membranes measured after 90 mins in presence of adenosine deaminase by liquid scintillation counting method. In outline: (§1)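 Competition binding on membranes of cells recombinantly expressing the human receptor (CHO or HEK cells), with tritiated radioligand per subtype: [3H]PSB-603 for A2B, [3H]MSX-2 for A2A, [3H]CCPA for A1, [3H]PSB-11 for A3. Ki ± SEM from n = 3, some from extrapolated curves. Weak binders are reported as % inhibition of radioligand binding at 1 μM.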

For assay [2], the target named is T2, Adenosine receptor A3 (Homo sapiens) (UniProt P0DMS8).
T2 sequence (whole entry): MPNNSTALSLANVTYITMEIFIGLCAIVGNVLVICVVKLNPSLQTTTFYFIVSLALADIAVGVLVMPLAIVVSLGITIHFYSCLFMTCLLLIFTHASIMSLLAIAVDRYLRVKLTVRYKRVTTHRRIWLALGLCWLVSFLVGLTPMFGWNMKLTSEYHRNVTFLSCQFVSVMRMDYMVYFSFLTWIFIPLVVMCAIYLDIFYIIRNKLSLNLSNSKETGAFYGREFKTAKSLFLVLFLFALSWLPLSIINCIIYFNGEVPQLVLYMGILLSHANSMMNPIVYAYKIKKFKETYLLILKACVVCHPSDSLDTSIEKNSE
Nature of the assay: Displacement of [3H]PSB-11 from recombinant human A3 adenosine receptor expressed in CHO cell membranes at 1 uM measured after 45 mins in presence of adenosine deaminase by liquid scintillation counting method relative to control. The essentials:
(§2)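 Single-point competition binding at human AR subtype membranes, each against its own tritiated radioligand. The test compound is given at 1 μM, and the result is reported as percent inhibition of radioligand binding. The radioligand-specific footnotes give n = 3.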

For assay [3], the target named is T3, Adenosine receptor A1 (Homo sapiens) (UniProt P30542).
T3 sequence (whole entry): T1 sequence (P30542 whole entry)
The assay can be described thus: Displacement of [3H]CCPA from recombinant human A1 adenosine receptor expressed in CHO cell membranes at 1 uM measured after 90 mins in presence of adenosine deaminase by liquid scintillation counting method relative to control. In outline:
as §2

A further assay deals with T4, Adenosine receptor A3 (Homo sapiens, UniProt P0DMS8).
T4 sequence (P0DMS8 whole entry): T2 sequence (whole entry)
The assay can be described thus: Displacement of [3H]PSB-11 from recombinant human A3 adenosine receptor expressed in CHO cell membranes measured after 45 mins in presence of adenosine deaminase by liquid scintillation counting method. The essentials:
as §1

Assay [4] addresses T5, Adenosine receptor A2a (Homo sapiens, UniProt P29274). The assay can be described thus: Displacement of [3H]MSX-2 from recombinant human A2A adenosine receptor expressed in CHO cell membranes measured after 30 mins in presence of adenosine deaminase by liquid scintillation counting method. The essentials: as §1
The species entered for assay [5] is Homo sapiens. Nature of the assay: Selectivity index, ratio of Ki for displacement of [3H]PSB-11 from recombinant human A3 adenosine receptor expressed in CHO cell membranes to Ki for displacement of [3H]PSB-603 from recombinant human A2B adenosine receptor expressed in CHO cell membranes.
The target of assay [6] is T5, Adenosine receptor A2a. Nature of the assay: Displacement of [3H]MSX-2 from recombinant human A2A adenosine receptor expressed in CHO cell membranes at 1 uM measured after 30 mins in presence of adenosine deaminase by liquid scintillation counting method relative to control. The essentials: as §2
The next assay deals with T6, Adenosine receptor A2b (Homo sapiens, UniProt P29275).
T6 sequence (P29275 whole entry): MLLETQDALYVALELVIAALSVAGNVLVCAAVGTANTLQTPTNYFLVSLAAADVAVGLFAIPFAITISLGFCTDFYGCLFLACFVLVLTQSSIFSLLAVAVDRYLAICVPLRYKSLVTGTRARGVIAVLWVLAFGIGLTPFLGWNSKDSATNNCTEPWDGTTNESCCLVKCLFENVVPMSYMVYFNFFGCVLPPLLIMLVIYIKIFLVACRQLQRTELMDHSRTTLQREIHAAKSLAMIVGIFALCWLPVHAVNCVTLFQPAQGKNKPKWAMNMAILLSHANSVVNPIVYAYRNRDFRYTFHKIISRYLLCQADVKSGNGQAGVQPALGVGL
The assay can be described thus: Displacement of [3H]PSB-603 from recombinant human A2B adenosine receptor expressed in CHO cell membranes measured after 75 mins in presence of adenosine deaminase by liquid scintillation counting method. In outline:
as §1

The species entered for assay [7] is Homo sapiens. The assay can be described thus: Selectivity index, ratio of Ki for displacement of [3H]CCPA from recombinant human A1 adenosine receptor expressed in CHO cell membranes to Ki for displacement of [3H]PSB-603 from recombinant human A2B adenosine receptor expressed in CHO cell membranes.

T5 sequence (P29274 whole entry): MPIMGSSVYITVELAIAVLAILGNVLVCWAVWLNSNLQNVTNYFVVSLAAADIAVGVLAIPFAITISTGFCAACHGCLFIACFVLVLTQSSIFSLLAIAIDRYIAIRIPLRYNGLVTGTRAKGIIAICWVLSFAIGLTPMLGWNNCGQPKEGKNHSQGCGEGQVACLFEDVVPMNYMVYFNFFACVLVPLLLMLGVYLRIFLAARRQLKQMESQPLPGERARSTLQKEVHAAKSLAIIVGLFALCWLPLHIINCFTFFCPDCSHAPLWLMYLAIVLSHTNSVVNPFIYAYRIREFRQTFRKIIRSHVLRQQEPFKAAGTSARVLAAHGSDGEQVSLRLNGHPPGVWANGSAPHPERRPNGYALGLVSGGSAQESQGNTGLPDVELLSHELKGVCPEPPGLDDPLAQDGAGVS

In general, pKi refers to −log10 of the Ki, conventionally taken in molar units. The term inhibition denotes the relative decrease from the control value, in per cent. With `CCCn1c(=O)[nH]c2nc(-c3ccc(S(=O)(=O)N4CCN(c5cccc(Br)c5)CC4)cc3)[nH]c2c1=O`, the Ratio Ki in the assay filed under Homo sapiens [1], in the assay listed under Homo sapiens [5] and in the assay listed under Homo sapiens [7] was over 4270 in each case. Also, the pKi is under 6.00 at Adenosine receptor A1, under 6.00 on Adenosine receptor A3, under 6.00 at Adenosine receptor A2a [4] and 9.63 on Adenosine receptor A2b. Also, the inhibition in assay [2] was 27%; in assay [3] it was -1%; on Adenosine receptor A2a [6] it was 24%.

Take `CCCn1c(=O)[nH]c2nc(-c3ccc(S(=O)(=O)N4CCN(c5ccc(OC)c(F)c5)CC4)cc3)[nH]c2c1=O`: the Ratio Ki in the assay filed under Homo sapiens [1], in the assay listed under Homo sapiens [5] and in the assay filed under Homo sapiens [7] was over 800 throughout. The pKi was under 6.00 at Adenosine receptor A1, under 6.00 at Adenosine receptor A3, under 6.00 at Adenosine receptor A2a [4] and 8.91 on Adenosine receptor A2b. Further, the inhibition in assay [2] worked out at 21%; in assay [3] it was 34%; on Adenosine receptor A2a [6] it was 30%.

Consider `CCCn1c(=O)[nH]c2nc(-c3ccc(S(=O)(=O)N4CCN(c5ccc(Cl)cc5F)CC4)cc3)[nH]c2c1=O`, for which the Ratio Ki in the assay listed under Homo sapiens [1], in the assay listed under Homo sapiens [5] and in the assay listed under Homo sapiens [7] was over 500 throughout. For the same compound, the pKi at Adenosine receptor A1 is under 6.00; at Adenosine receptor A3 it was under 6.00; at Adenosine receptor A2a [4], under 6.00; on Adenosine receptor A2b, 8.72. Moreover, the inhibition in [2] is 14%; in [3] it was 9%; on Adenosine receptor A2a [6], 6%.

`CCCn1c(=O)[nH]c2nc(-c3ccc(S(=O)(=O)N4CCN(c5cccc(Cl)c5)CC4)cc3)[nH]c2c1=O`: the pKi at Adenosine receptor A1 is under 6.00; at Adenosine receptor A3, 7.27; at Adenosine receptor A2a [4], 6.00; at Adenosine receptor A2b, 9.47. Besides, the inhibition in [3] was 21%; at Adenosine receptor A2a [6], 42%. In addition, the Ratio Ki in the assay listed under Homo sapiens [5] amounted to 160.

Consider `CCCn1c(=O)[nH]c2nc(-c3ccc(S(=O)(=O)N4CCN(Cc5ccc(F)c(OC)c5)CC4)cc3)[nH]c2c1=O`, for which, in the assay filed under Homo sapiens [1], the Ratio Ki turned out to be 220. For the same compound, the pKi at Adenosine receptor A1 is under 6.00; on Adenosine receptor A3, under 6.00; on Adenosine receptor A2a [4], 6.87; on Adenosine receptor A2b, 9.20. For the same compound, the inhibition in assay [2] is -5%; in [3], 25%.

As for `CCCn1c(=O)[nH]c2nc(-c3ccc(S(=O)(=O)N4CCN(C(=O)c5ccccc5)CC4)cc3)[nH]c2c1=O`, the Ratio Ki in the assay listed under Homo sapiens [1] was determined as 30. The pKi on Adenosine receptor A1 is under 6.00; at Adenosine receptor A3 it was under 6.00; at Adenosine receptor A2a [4] it was 6.84; on Adenosine receptor A2b it was 8.24. For the same compound, the inhibition in assay [2] stood at 26%; in [3] it was 15%.

For the compound `CCCn1c(=O)[nH]c2nc(-c3ccc(S(=O)(=O)N4CCN(C(C)c5ccccc5)CC4)cc3)[nH]c2c1=O` (stereo unspecified), the Ratio Ki in the assay listed under Homo sapiens [1], in the assay filed under Homo sapiens [5] and in the assay listed under Homo sapiens [7] was over 120 in each case. Moreover, the pKi was at most 6.00 at Adenosine receptor A1, under 6.00 at Adenosine receptor A3, at most 6.00 on Adenosine receptor A2a [4] and 8.08 on Adenosine receptor A2b. The inhibition is 0% in assay [2], 42% in assay [3] and 42% on Adenosine receptor A2a [6].

With `CCCn1c(=O)[nH]c2nc(-c3ccc(S(=O)(=O)N4CCN(c5ccc(OC)c(Cl)c5)CC4)cc3)[nH]c2c1=O`, the Ratio Ki in the assay listed under Homo sapiens [1], in the assay filed under Homo sapiens [5] and in the assay listed under Homo sapiens [7] was over 2840 throughout. Also, the pKi is under 6.00 at Adenosine receptor A1, under 6.00 on Adenosine receptor A3, under 6.00 on Adenosine receptor A2a [4] and 9.45 at Adenosine receptor A2b. For the same compound, the inhibition in assay [2] worked out at 1%; in assay [3], 23%; on Adenosine receptor A2a [6] it was 31%.

On to `CCCn1c(=O)[nH]c2nc(-c3ccc(S(=O)(=O)N4CCN(Cc5ccc(Br)c(F)c5)CC4)cc3)[nH]c2c1=O`, for which the pKi on Adenosine receptor A1 is 6.49; at Adenosine receptor A3 it was under 6.00; at Adenosine receptor A2a [4] it was 6.39; at Adenosine receptor A2b, 9.33. In addition, in assay [2], the inhibition came out at 27%. In addition, the Ratio Ki in the assay listed under Homo sapiens [7] came out at 690.

Turning to `CCCn1c(=O)[nH]c2nc(-c3ccc(S(=O)(=O)N4CCN(Cc5ccc(C(=O)O)cc5)CC4)cc3)[nH]c2c1=O`, the Ratio Ki in the assay filed under Homo sapiens [1], in the assay filed under Homo sapiens [5] and in the assay filed under Homo sapiens [7] was 10 in each case. Also, the pKi on Adenosine receptor A1 was under 6.00; on Adenosine receptor A3 it was under 6.00; on Adenosine receptor A2a [4], 5.94; on Adenosine receptor A2b, 7.01. For the same compound, the inhibition in assay [2] was -7%; in assay [3], 12%.

Consider `CCCn1c(=O)[nH]c2nc(-c3ccc(S(=O)(=O)N4CCN(c5ccc(C)cc5)CC4)cc3)[nH]c2c1=O`, for which the Ratio Ki in the assay listed under Homo sapiens [1], in the assay filed under Homo sapiens [5] and in the assay listed under Homo sapiens [7] was over 1420 each time. Moreover, the pKi at Adenosine receptor A1 is under 6.00; on Adenosine receptor A3, under 6.00; at Adenosine receptor A2a [4] it was under 6.00; on Adenosine receptor A2b, 9.15. The inhibition in assay [2] came to 25%; in [3], 12%; at Adenosine receptor A2a [6], 34%.

Consider `CCCn1c(=O)[nH]c2nc(-c3ccc(S(=O)(=O)N4CCN(c5cccc(OC)c5)CC4)cc3)[nH]c2c1=O`, for which, in the assay listed under Homo sapiens [1], the Ratio Ki was determined as 320. The pKi is under 6.00 on Adenosine receptor A1, under 6.00 on Adenosine receptor A3, 6.71 on Adenosine receptor A2a [4] and 9.21 at Adenosine receptor A2b. Besides, the inhibition in assay [2] was -1%; in assay [3] it was -3%.

On to `CCCn1c(=O)[nH]c2nc(-c3ccc(S(=O)(=O)N4CCN(Cc5ccc(OC)c(F)c5)CC4)cc3)[nH]c2c1=O`, for which, in the assay filed under Homo sapiens [1], the Ratio Ki came to 270. Further, the pKi on Adenosine receptor A1 is under 6.00; on Adenosine receptor A3 it was under 6.00; at Adenosine receptor A2a [4], 6.61; on Adenosine receptor A2b, 9.05. Also, the figures for the inhibition in assay [2] and in assay [3] were 15% and 24%, respectively.

For `CCCn1c(=O)[nH]c2nc(-c3ccc(S(=O)(=O)N4CCN(c5ccc(I)cc5)CC4)cc3)[nH]c2c1=O`, the Ratio Ki in the assay listed under Homo sapiens [1], in the assay listed under Homo sapiens [5] and in the assay filed under Homo sapiens [7] was over 6290 throughout. Further, the pKi at Adenosine receptor A1 was under 6.00; on Adenosine receptor A3 it was under 6.00; at Adenosine receptor A2a [4], 5.52; at Adenosine receptor A2b, 9.80. The inhibition in assay [2] worked out at 36%; in [3], 24%.

For `CCCn1c(=O)c2[nH]c(-c3ccc(S(=O)(=O)N4CCN(c5ccc(Cl)cc5)CC4)cc3)nc2n(CC)c1=O`, the Ratio Ki in the assay filed under Homo sapiens [1] was found to be 75. Besides, the pKi on Adenosine receptor A1 was under 6.00; on Adenosine receptor A3 it was under 6.00; on Adenosine receptor A2a [4], 6.49; at Adenosine receptor A2b, 8.37. Also, the inhibition amounted to 28% in assay [2] and 24% in [3].

The values are drawn from ChEMBL document CHEMBL4346653, “A2B Adenosine Receptor Antagonists with Picomolar Potency” (J Med Chem, 2019).
